In paper PMC2575414 (Bioorganic & medicinal chemistry letters, 2008):
Where a SMILES comes first, the peptide text is derived from it. [ ]: non-standard residue; d: D form. The star is where a group is joined. Hydrocinnamoyl = O=C(CCc1ccccc1)*; Ac5c = NC1(C(=O)O)CCCC1; Deg = CCC(N)(CC)C(=O)O

How the values were obtained:
human liver cathepsin B = human liver cathepsin B (Homo sapiens, UniProt P07858); test: Cathepsin B inhibition assay; format: biochemical
Outline: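 Human liver cathepsin B (1 nM) in 50 mM NaOAc pH 6.0 with 1 mM EDTA and 0.5 mM DTT. Z-Arg-Arg-AMC at 50 µM or 250 µM, plus varying inhibitor concentrations in DMSO (2% total). Ki is the mean of triplicates from Dixon plots (r ≥ 0.95). Selectivity ratio is […].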

[1] = target: T1, porcine erythrocyte μ-calpain (Sus scrofa, UniProt P35750); test: Calpain inhibition assay; format: biochemical
T1 sequence (P35750 1-714): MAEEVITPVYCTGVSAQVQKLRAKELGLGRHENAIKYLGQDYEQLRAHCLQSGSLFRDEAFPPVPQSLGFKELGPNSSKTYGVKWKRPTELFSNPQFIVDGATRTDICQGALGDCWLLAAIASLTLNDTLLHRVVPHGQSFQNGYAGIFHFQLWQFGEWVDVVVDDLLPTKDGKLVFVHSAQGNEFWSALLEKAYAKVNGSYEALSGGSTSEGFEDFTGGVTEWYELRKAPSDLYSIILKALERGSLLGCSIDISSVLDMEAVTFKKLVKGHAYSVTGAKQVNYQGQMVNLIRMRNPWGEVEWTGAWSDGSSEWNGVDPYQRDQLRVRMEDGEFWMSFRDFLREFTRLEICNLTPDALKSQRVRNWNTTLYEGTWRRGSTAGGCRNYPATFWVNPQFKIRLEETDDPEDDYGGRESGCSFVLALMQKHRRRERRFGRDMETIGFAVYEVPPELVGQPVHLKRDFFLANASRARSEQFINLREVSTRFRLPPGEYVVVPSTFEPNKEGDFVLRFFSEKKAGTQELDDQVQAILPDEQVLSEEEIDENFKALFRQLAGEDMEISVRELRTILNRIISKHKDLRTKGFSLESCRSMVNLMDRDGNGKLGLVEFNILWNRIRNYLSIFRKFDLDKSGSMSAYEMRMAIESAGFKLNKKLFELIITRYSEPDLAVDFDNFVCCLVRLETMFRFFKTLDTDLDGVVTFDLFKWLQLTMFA
T1 sequence (P04574 1-266 partner): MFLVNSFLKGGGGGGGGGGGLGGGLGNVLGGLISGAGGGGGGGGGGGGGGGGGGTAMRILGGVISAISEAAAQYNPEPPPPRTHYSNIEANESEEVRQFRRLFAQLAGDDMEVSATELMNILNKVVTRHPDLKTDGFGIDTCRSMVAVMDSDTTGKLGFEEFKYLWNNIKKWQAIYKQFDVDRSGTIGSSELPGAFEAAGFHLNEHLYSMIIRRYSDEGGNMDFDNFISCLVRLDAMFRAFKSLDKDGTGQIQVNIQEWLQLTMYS

Row | cathepsin B inhibition relative to compound 3 (human liver cathepsin B; 2 compared to 3) [fold] | selectivity for cathepsin B compared to μ-calpain (human liver cathepsin B; as stated in abstract) [fold] | selectivity for μ-calpain compared to cathepsin B [1] | potency for μ-calpain inhibition relative to compound 2 ([1]; 3 compared to 2) | Structure (SMILES)
1 | 3 | 3 | – | – | O=C[C@H](Cc1ccccc1)NC(=O)C1(NC(=O)CCc2ccccc2)CCCC1 [Compound 2, 1-(3-Phenyl-propionylamino)-cyclopentane carboxylic acid (1-benzyl-2-oxo-ethyl)-amide] (Hydrocinnamoyl-[Ac5c]-Phe-aldehyde)
2 | – | – | over 35 fold | over 20 fold | CCC(CC)(NC(=O)CCc1ccccc1)C(=O)N[C@H](C=O)Cc1ccccc1 [Compound 3, N-(1-Benzyl-2-oxo-ethyl)-2-ethyl-2-(3-phenyl-propionylamino)-butyramide] (Hydrocinnamoyl-[Deg]-Phe-aldehyde)
